According to ChEMBL document CHEMBL5724801, “EUbOPEN Chemogenomics Library - Multiplex” (2024):
Where “and” joins values, the source holds several entries; their conditions need not be identical. Equal values may be shown once.

Columns and labels:
[1] = test system: Fibroblast; assay: Multiplex assay against human fibroblast; type: toxicity, cell-based
In short: (§1)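 Per cents of healthy-nucleus cells form the tubulin, mitochondrial-mass and membrane-permeability phenotype values. Live cells were stained at seeding with Hoechst33342, BioTracker Green Microtubule Cytoskeleton Dye, MitoTracker Red and Annexin V Alexa Fluor 680. After compound addition they were imaged on a CQ1 microscope at 37°C and 5% CO2, and CellPathfinder machine-learning gating split them into Hoechst high-intensity objects or normal cells, normal cells into healthy, pyknosed or fragmented nuclei, and pyknosed cells into mitotic or apoptotic.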

[2] = test system: HEK-293T; assay: Multiplex assay against HEK293T; type: toxicity, cell-based; conditions: human; in short: as §1
[3] = 12 h, 1 µM, compound concentration 1 uM
[4] = 12 h, 10 µM, compound concentration 10 uM
[5] = 24 h, 1 µM, compound concentration 1 uM
[6] = 24 h, 10 µM, compound concentration 10 uM
[7] = 48 h, 1 µM, compound concentration 1 uM
[8] = 48 h, 10 µM, compound concentration 10 uM

`Cl.N=C(N)NC(=O)Cc1c(Cl)cccc1Cl` [GUANFACINE HYDROCHLORIDE] was tested, and the “Population Apoptotic (%)” value [1, 3] was 44% and 28%, the “Population Fragmented Nuclei (%)” value [1, 3] was 20% and 23% and the “Population Healthy Nuclei (%)” value [1, 3] was 62% and 45%. The “Population Hoechst High Intensity Objects (%)” value [1, 3] was 2%, the “Population Membrane Permeable-Phenotype (%)” value [1, 3] was 0% and 3% and the “Population Mitochondria Different-Phenotype (%)” value [1, 3] was 4% and 7%. For the same compound, the “Population Mitotic Cells (%)” value [1, 3] was 55% and 71%, the “Population Normal (%)” value [1, 3] was 97% and the “Population Pyknosed Nuclei (%)” value [1, 3] was 16% and 31%. For the same compound, the “Population Tubulin-Different-Phenotype (%)” value [1, 3] was 32% and 46%, the “Total Cell Count” value [1, 3] was 167 and 149 and the “Population Apoptotic (%)” value [1, 4] was 66% and 35%. For the same compound, the “Population Fragmented Nuclei (%)” value [1, 4] was 16% and 22%, the “Population Healthy Nuclei (%)” value [1, 4] was 68% and 47% and the “Population Hoechst High Intensity Objects (%)” value [1, 4] was 0% and 10%. For the same compound, the “Population Membrane Permeable-Phenotype (%)” value [1, 4] was 1% and 5%, the “Population Mitochondria Different-Phenotype (%)” value [1, 4] was 5% and the “Population Mitotic Cells (%)” value [1, 4] was 33% and 64%. The “Population Normal (%)” value [1, 4] was 99% and 89%, the “Population Pyknosed Nuclei (%)” value [1, 4] was 15% and 29% and the “Population Tubulin-Different-Phenotype (%)” value [1, 4] was 24% and 46%. The “Total Cell Count” value [1, 4] was 139 and 127, the “Population Apoptotic (%)” value [1, 5] was 58% and 45% and the “Population Fragmented Nuclei (%)” value [1, 5] was 22% and 23%. The “Population Healthy Nuclei (%)” value [1, 5] was 62% and 46%, the “Population Hoechst High Intensity Objects (%)” value [1, 5] was 1% and 6% and the “Population Membrane Permeable-Phenotype (%)” value [1, 5] was 0% and 12%. For the same compound, the “Population Mitochondria Different-Phenotype (%)” value [1, 5] was 5% and 8%, the “Population Mitotic Cells (%)” value [1, 5] was 41% and 54% and the “Population Normal (%)” value [1, 5] was 98% and 93%. For the same compound, the “Population Pyknosed Nuclei (%)” value [1, 5] was 14% and 30%, the “Population Tubulin-Different-Phenotype (%)” value [1, 5] was 26% and 50% and the “Total Cell Count” value [1, 5] was 169 and 130. For the same compound, the “Population Apoptotic (%)” value [1, 6] was 63% and 25%, the “Population Fragmented Nuclei (%)” value [1, 6] was 17% and 26% and the “Population Healthy Nuclei (%)” value [1, 6] was 68% and 55%. For the same compound, the “Population Hoechst High Intensity Objects (%)” value [1, 6] was 1% and 4%, the “Population Membrane Permeable-Phenotype (%)” value [1, 6] was 0% and 13% and the “Population Mitochondria Different-Phenotype (%)” value [1, 6] was 4% and 3%. The “Population Mitotic Cells (%)” value [1, 6] was 36% and 75%, the “Population Normal (%)” value [1, 6] was 98% and 95% and the “Population Pyknosed Nuclei (%)” value [1, 6] was 14% and 18%. For the same compound, the “Total Cell Count” value [1, 6] was 137 and 114, the “Population Apoptotic (%)” value [1, 7] was 61% and 50% and the “Population Fragmented Nuclei (%)” value [1, 7] was 25% and 33%. For the same compound, the “Population Healthy Nuclei (%)” value [1, 7] was 63% and 45%, the “Population Hoechst High Intensity Objects (%)” value [1, 7] was 1% and 3% and the “Population Membrane Permeable-Phenotype (%)” value [1, 7] was 0% and 4%. For the same compound, the “Population Mitochondria Different-Phenotype (%)” value [1, 7] was 6% and 11%, the “Population Mitotic Cells (%)” value [1, 7] was 38% and 50% and the “Population Normal (%)” value [1, 7] was 98% and 96%. The “Population Pyknosed Nuclei (%)” value [1, 7] was 11% and 21%, the “Population Tubulin-Different-Phenotype (%)” value [1, 7] was 32% and 57% and the “Total Cell Count” value [1, 7] was 162 and 145. For the same compound, the “Population Apoptotic (%)” value [1, 8] was 66% and 45%, the “Population Fragmented Nuclei (%)” value [1, 8] was 22% and 39% and the “Population Healthy Nuclei (%)” value [1, 8] was 67% and 41%. The “Population Hoechst High Intensity Objects (%)” value [1, 8] was 1% and 6%, the “Population Membrane Permeable-Phenotype (%)” value [1, 8] was 1% and 8% and the “Population Mitochondria Different-Phenotype (%)” value [1, 8] was 6% and 2%. The “Population Mitotic Cells (%)” value [1, 8] was 33% and 54%, the “Population Normal (%)” value [1, 8] was 98% and 93% and the “Population Pyknosed Nuclei (%)” value [1, 8] was 10% and 19%. The “Population Tubulin-Different-Phenotype (%)” value [1, 8] was 24% and 67%, the “Total Cell Count” value [1, 8] was 142 and 120 and the “Population Apoptotic (%)” value [2, 3] was 29% and 47%. For the same compound, the “Population Fragmented Nuclei (%)” value [2, 3] was 3% and 5%, the “Population Healthy Nuclei (%)” value [2, 3] was 84% and 76% and the “Population Hoechst High Intensity Objects (%)” value [2, 3] was 7% and 12%. The “Population Membrane Permeable-Phenotype (%)” value [2, 3] was 0%, the “Population Mitochondria Different-Phenotype (%)” value [2, 3] was 46% and 67% and the “Population Mitotic Cells (%)” value [2, 3] was 70% and 52%. For the same compound, the “Population Normal (%)” value [2, 3] was 92% and 87%, the “Population Pyknosed Nuclei (%)” value [2, 3] was 11% and 17% and the “Population Tubulin-Different-Phenotype (%)” value [2, 3] was 31%. For the same compound, the “Total Cell Count” value [2, 3] was 384 and 289, the “Population Apoptotic (%)” value [2, 4] was 52% and 34% and the “Population Fragmented Nuclei (%)” value [2, 4] was 12% and 8%. The “Population Healthy Nuclei (%)” value [2, 4] was 67% and 77%, the “Population Hoechst High Intensity Objects (%)” value [2, 4] was 7% and 10% and the “Population Membrane Permeable-Phenotype (%)” value [2, 4] was 0%. For the same compound, the “Population Mitochondria Different-Phenotype (%)” value [2, 4] was 61% and 69%, the “Population Mitotic Cells (%)” value [2, 4] was 47% and 65% and the “Population Normal (%)” value [2, 4] was 92% and 89%. The “Population Pyknosed Nuclei (%)” value [2, 4] was 20% and 14%, the “Population Tubulin-Different-Phenotype (%)” value [2, 4] was 43% and 38% and the “Total Cell Count” value [2, 4] was 296 and 365. The “Population Apoptotic (%)” value [2, 5] was 36% and 50%, the “Population Fragmented Nuclei (%)” value [2, 5] was 8% and 4% and the “Population Healthy Nuclei (%)” value [2, 5] was 80% and 83%. The “Population Hoechst High Intensity Objects (%)” value [2, 5] was 4% and 10%, the “Population Membrane Permeable-Phenotype (%)” value [2, 5] was 0% and the “Population Mitochondria Different-Phenotype (%)” value [2, 5] was 27% and 42%. For the same compound, the “Population Mitotic Cells (%)” value [2, 5] was 63% and 50%, the “Population Normal (%)” value [2, 5] was 95% and 89% and the “Population Pyknosed Nuclei (%)” value [2, 5] was 11%. The “Population Tubulin-Different-Phenotype (%)” value [2, 5] was 21% and 19% and the “Total Cell Count” value [2, 5] was 493 and 344.
